Assay results: ChEMBL document CHEMBL1124052, “New inhibitors of human renin that contain novel Leu-Val replacements. Examination of the P1 site” (J Med Chem, 1988)
Non-standard residues stand in square brackets, D forms with d. Residues, ends and D or L forms follow the SMILES beside them. *: point of attachment. hCha = N[C@@H](CCC1CCCCC1)C(=O)O; Cha = N[C@@H](CC1CCCCC1)C(=O)O; Chg = N[C@H](C(=O)O)C1CCCCC1; Boc = CC(C)(C)OC(=O)*

Legend:
Renin = biological target: T1, Renin (Homo sapiens, UniProt P00797); assay: (§1) Inhibition of human renal renin at pH 6
T1 sequence (P00797 whole entry): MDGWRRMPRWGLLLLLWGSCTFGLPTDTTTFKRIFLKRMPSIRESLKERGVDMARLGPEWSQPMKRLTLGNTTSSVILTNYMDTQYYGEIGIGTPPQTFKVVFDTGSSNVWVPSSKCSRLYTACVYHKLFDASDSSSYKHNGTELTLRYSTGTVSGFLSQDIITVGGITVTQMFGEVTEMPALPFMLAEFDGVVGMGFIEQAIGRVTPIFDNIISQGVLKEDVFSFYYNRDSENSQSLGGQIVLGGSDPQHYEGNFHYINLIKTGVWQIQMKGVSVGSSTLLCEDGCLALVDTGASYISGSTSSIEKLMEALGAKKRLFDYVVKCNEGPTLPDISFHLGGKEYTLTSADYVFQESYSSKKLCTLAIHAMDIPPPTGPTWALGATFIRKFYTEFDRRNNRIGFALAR
Method in brief: (§2)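 Purified human renal renin (0.24 mGU) was incubated with pure human angiotensinogen (0.21 µM final) in 0.135 M maleate pH 6.0 with 3 mM EDTA, 1.4 mM PMSF, 0.44% BSA and 1% DMSO. At least three inhibitor levels bracketing the IC50 were preincubated with renin for 5.0 min at 37 °C, then reacted 10.0 min. The reaction was stopped by freezing, angiotensin I was measured by RIA, and the IC50 was taken by regression of percent inhibition.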

Renin (Homo sapiens) [1] = biological target: T2, Renin (Homo sapiens) (UniProt P00797); assay: as §1; settings: concentration not given here; method in brief: as §2
T2 sequence (whole entry): T1 sequence (P00797 whole entry)

Renin (Homo sapiens) [2] = biological target: T2, Renin (Homo sapiens); assay: Inhibitory activity against human renal renin at pH 6 at concentration 10E-5 M

C[C@H](NC(=O)[C@H](Cc1ccccc1)NC(=O)OC(C)(C)C)C(=O)N[C@H](C=O)C(C1CCCCC1)C1CCCCC1
IC50 (Renin): 40000 nM

CC(C)SC[C@H](O)[C@@H](NC(=O)[C@H](C)NC(=O)[C@H](Cc1ccccc1)NC(=O)OC(C)(C)C)C(c1ccccc1)c1ccccc1
inhibition (Renin (Homo sapiens) [1]): 11%

CC(C)C[C@H](NC(=O)[C@H](Cc1cnc[nH]1)NC(=O)[C@H](Cc1ccccc1)NC(=O)OC(C)(C)C)[C@@H](O)CSC(C)C
IC50 (Renin): 81 nM

CC(C)SC[C@H](O)[C@H](CCC1CCCCC1)NC(=O)[C@H](Cc1c[nH]cn1)NC(=O)[C@H](Cc1ccccc1)NC(=O)OC(C)(C)C
IC50 (Renin): 1500 nM

CC(C)SC[C@H](O)[C@@H](NC(=O)[C@H](Cc1cnc[nH]1)NC(=O)[C@H](Cc1ccccc1)NC(=O)OC(C)(C)C)C1CCCCC1
IC50 (Renin): 150 nM

C[C@H](NC(=O)[C@H](Cc1ccccc1)NC(=O)OC(C)(C)C)C(=O)N[C@H](C=O)C1CCCCC1 (Boc-Phe-Ala-[Chg]-aldehyde)
IC50 (Renin): 1000 nM

Cc1cc(C)c(C[C@H](NC(=O)[C@H](C)NC(=O)[C@H](Cc2ccccc2)NC(=O)OC(C)(C)C)[C@@H](O)CSC(C)C)c(C)c1
inhibition (Renin (Homo sapiens) [1]): 5%

CC(C)SC[C@H](O)[C@H](Cc1ccccc1)NC(=O)[C@H](C)NC(=O)[C@H](Cc1ccccc1)NC(=O)OC(C)(C)C
IC50 (Renin): 170 nM

CC(C)SC[C@H](O)[C@H](CC1CCCCC1)NC(=O)[C@H](C)NC(=O)[C@H](Cc1ccccc1)NC(=O)OC(C)(C)C
IC50 (Renin): 9 nM

CC(C)SC[C@H](O)[C@@H](NC(=O)[C@H](Cc1c[nH]cn1)NC(=O)[C@H](Cc1ccccc1)NC(=O)OC(C)(C)C)C(c1ccccc1)c1ccccc1
inhibition (Renin (Homo sapiens) [1]): 3%

CC(C)SC[C@H](O)[C@H](CC12CC3CC(CC(C3)C1)C2)NC(=O)[C@H](Cc1c[nH]cn1)NC(=O)[C@H](Cc1ccccc1)NC(=O)OC(C)(C)C
IC50 (Renin): 2500 nM

C[C@H](NC(=O)[C@H](Cc1ccccc1)NC(=O)OC(C)(C)C)C(=O)N[C@H](C=O)CC12CC3CC(CC(C3)C1)C2
IC50 (Renin): 35000 nM

CC(C)SC[C@H](O)[C@@H](NC(=O)[C@H](C)NC(=O)[C@H](Cc1ccccc1)NC(=O)OC(C)(C)C)C1CCCCC1
IC50 (Renin): 1500 nM

CC(C)SC[C@H](O)[C@H](CCC1CCCCC1)NC(=O)[C@H](C)NC(=O)[C@H](Cc1ccccc1)NC(=O)OC(C)(C)C
inhibition (Renin (Homo sapiens) [2]): 45%

CC(C)C[C@@H](C=O)NC(=O)[C@H](C)NC(=O)[C@H](Cc1ccccc1)NC(=O)OC(C)(C)C (Boc-Phe-Ala-Leu-aldehyde)
IC50 (Renin): 20000 nM

C[C@H](NC(=O)[C@H](Cc1ccccc1)NC(=O)OC(C)(C)C)C(=O)N[C@H](C=O)CC1CCCCC1 (Boc-Phe-Ala-[Cha]-aldehyde)
IC50 (Renin): 460 nM

CC(C)SC[C@H](O)[C@H](Cc1ccccc1)NC(=O)[C@H](Cc1cnc[nH]1)NC(=O)[C@H](Cc1ccccc1)NC(=O)OC(C)(C)C
IC50 (Renin): 19 nM

C[C@H](NC(=O)[C@H](Cc1ccccc1)NC(=O)OC(C)(C)C)C(=O)N[C@H](C=O)CCC1CCCCC1 (Boc-Phe-Ala-[hCha]-aldehyde)
IC50 (Renin): 55000 nM
